Assay results: article PMC4911243 (Cancer research, 2016)

How the values were obtained:
[1] = system: HES1 promoter occupancy in OE33 and 786-0 cells; assay: ChIP assay on the HES1 promoter; type: cell-based, human; conditions: DAPT 15 μM, IMR-1 25 μM
How it was run: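 OE33 and 786-0 cells were exposed to DAPT, test compound or DMSO vehicle. Chromatin immunoprecipitation used the indicated antibodies against NTC components, and HES1 promoter occupancy was assessed.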

[2] = system: Notch-independent cell lines (refractory to DAPT); assay: Colony formation assay, Notch-independent cell lines; type: cell-based, human; conditions: cells refractory to DAPT
Notch1 (NICD) = Notch1 (NICD) (Homo sapiens, UniProt P46531); assay: Surface plasmon resonance, binding to NICD; conditions: for mode of binding to Notch1: SPR sensorgrams, dissociation to baseline; for Kd: SPR, equilibrium approach, 1:1 binding model, wild type NICD
Sequence of Notch1 (NICD) (P46531 1754-2555 limits assumed): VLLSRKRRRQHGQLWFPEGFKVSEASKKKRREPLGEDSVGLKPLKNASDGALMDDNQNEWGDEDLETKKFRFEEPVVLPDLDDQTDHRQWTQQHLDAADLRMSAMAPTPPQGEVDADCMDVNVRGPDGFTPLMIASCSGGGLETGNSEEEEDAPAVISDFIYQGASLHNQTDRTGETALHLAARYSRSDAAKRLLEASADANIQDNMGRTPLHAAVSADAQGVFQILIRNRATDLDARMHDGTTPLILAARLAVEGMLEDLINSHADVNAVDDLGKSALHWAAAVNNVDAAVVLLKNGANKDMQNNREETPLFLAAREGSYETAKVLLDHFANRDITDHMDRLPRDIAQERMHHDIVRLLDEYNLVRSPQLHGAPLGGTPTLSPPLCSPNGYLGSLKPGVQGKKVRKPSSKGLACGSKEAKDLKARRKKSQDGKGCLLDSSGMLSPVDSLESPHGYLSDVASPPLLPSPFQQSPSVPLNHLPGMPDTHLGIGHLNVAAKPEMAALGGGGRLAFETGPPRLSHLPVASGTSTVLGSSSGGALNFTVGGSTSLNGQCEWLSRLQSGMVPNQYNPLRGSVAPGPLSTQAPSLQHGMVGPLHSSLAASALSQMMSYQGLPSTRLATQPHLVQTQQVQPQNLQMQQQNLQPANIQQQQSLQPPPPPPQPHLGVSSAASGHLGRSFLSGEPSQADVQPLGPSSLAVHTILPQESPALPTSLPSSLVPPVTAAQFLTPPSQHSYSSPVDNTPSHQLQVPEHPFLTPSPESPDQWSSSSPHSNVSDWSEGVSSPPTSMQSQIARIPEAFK
How it was run: (§1)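 NICD (wild type or point mutant) was amine-coupled to a CM5 chip. Runs were on a Biacore T200 at 25 °C in 10 mM PBS pH 7.5 with 5% DMSO as running buffer. Signals were corrected against a DMSO control. Dissociation was followed under buffer flow. KD came from equilibrium response (Req) versus test compound concentration, fitted to a 1:1 binding model.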

[3] = target: Notch ternary complex (CSL, Notch1, Maml1 on DNA) (Homo sapiens, UniProt P46531); assay: in vitro Notch ternary complex; type: biochemical; conditions: for IC50: in vitro NTC assay, dose-response
Sequence of Notch ternary complex (CSL, Notch1, Maml1 on DNA) (P46531 1754-2555 limits assumed): as above
Sequence of Notch ternary complex (CSL, Notch1, Maml1 on DNA) (Q06330 whole entry partner): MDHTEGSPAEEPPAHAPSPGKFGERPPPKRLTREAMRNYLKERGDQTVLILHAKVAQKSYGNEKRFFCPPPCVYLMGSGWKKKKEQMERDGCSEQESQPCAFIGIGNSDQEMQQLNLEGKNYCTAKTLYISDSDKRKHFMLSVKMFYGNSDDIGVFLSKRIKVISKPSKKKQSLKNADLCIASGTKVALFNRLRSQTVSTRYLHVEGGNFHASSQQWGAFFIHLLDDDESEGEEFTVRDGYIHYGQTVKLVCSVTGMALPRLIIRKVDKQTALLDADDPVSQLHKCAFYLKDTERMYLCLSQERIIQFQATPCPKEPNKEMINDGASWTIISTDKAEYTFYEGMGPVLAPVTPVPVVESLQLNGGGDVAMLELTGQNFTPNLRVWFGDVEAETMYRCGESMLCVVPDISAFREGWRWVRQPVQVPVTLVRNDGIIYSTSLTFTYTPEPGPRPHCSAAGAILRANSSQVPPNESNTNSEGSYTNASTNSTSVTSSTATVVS

[4] = Plasma pharmacokinetic profile in mice; type: in vivo, male C57 BL/6 mice; conditions: for signal in plasma: after IMR-1 i.v. 2 mg/kg and i.p. 100 mg/kg, any time point
How it was run: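 Male C57BL/6 mice received a single test compound dose, either 2 mg/kg i.v. or 100 mg/kg i.p. Plasma was analysed by mass spectrometry (m/z) for parent and acid metabolite. Metabolite PK parameters (Tmax, T1/2, CL, Vss) were calculated on the parent dose. Clearance was referenced to 90 mL/min/kg liver blood flow, and Vss to 0.7 L/kg total body water.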

[5] = system: OE19 human esophageal adenocarcinoma cells; assay: OE19 xenograft model in nude mouse; type: in vivo; conditions: 15 mg/kg
How it was run: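 Nude mice received 5 × 10^6 OE19 cells in the flank, and tumors developed over 4 weeks. Mice were treated with test compound at 15 mg/kg or DMSO control. Tumor establishment and body weight were monitored through treatment.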

[6] = system: NICD in OE33 and 786-0 cells; assay: Western analysis of NICD levels; type: cell-based, human; conditions: Western analysis of lysates from ChIP assay cells
How it was run: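 Lysates came from the same treated OE33 and 786-0 cells used for ChIP (DAPT 15 μM, test compound 25 μM, or DMSO). Western blots were probed with anti-Notch1, anti-cleaved Notch1 (Val1744) and anti-GAPDH antibodies.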

NICD R2096A = NICD R2096A (Homo sapiens, UniProt P46531, R2095A); assay: Surface plasmon resonance, binding to mutated NICD; conditions: SPR, R2096 substituted by alanine
Sequence of NICD R2096A (P46531 1754-2555 R2095A): as the sequence (P46531 1754-2555 limits assumed) above, with R342A counted along it
How it was run: as §1

D. rerio (zebrafish) = assay: Somite formation in zebrafish embryos; type: in vivo; conditions: embryos soaked in 40 μM IMR-1
How it was run: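 Zebrafish embryos were exposed to test compound at 8 hpf and examined at 13 hpf in coronal view for somites. Controls were untreated, DMSO vehicle, and 100 pg human Notch1 intracellular domain mRNA-injected embryos. The percentage of embryos with somites was scored and compared by Fisher's exact test.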

NICD R2061A = NICD R2061A (Homo sapiens, UniProt P46531, R2060A); assay: Surface plasmon resonance, binding to mutated NICD; conditions: SPR
Sequence of NICD R2061A (P46531 1754-2555 R2060A): as the sequence (P46531 1754-2555 limits assumed) above, with R307A counted along it
How it was run: as §1

[7] = system: Notch target genes (Hes-1, Hey-L) in OE33 and 786-0 cells; assay: RT-qPCR analysis of Notch target genes; type: cell-based, human
How it was run: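 OE33 and 786-0 cells were treated, then Hes-1 and Hey-L were measured by reverse transcription and TaqMan qPCR. Values were normalized to TBP and HPRT and expressed relative to vehicle (DMSO) control set to 1.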

[8] = system: patient-derived esophageal adenocarcinoma xenograft (EAC29 and EAC47); assay: Patient-derived esophageal adenocarcinoma xenograft; type: in vivo
How it was run: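 Patient-derived esophageal adenocarcinoma tumors were grown in NSG mice to 200 mm3 before treatment began. Mice then received daily i.p. doses of test compound (15 mg/kg), comparator inhibitor (20 mg/kg) or DMSO vehicle. After 24 days, tumors were harvested. Notch target gene transcription was measured by RT-qPCR (TaqMan) and normalized to TBP and HPRT.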

NICD R2105A = NICD R2105A (Homo sapiens, UniProt P46531, R2104A); assay: Surface plasmon resonance, binding to mutated NICD; conditions: SPR, R2105 substituted by alanine
Sequence of NICD R2105A (P46531 1754-2555 R2104A): as the sequence (P46531 1754-2555 limits assumed) above, with R351A counted along it
How it was run: as §1

NICD R2071A = NICD R2071A (Homo sapiens, UniProt P46531, R2070A); assay: Surface plasmon resonance, binding to mutated NICD; conditions: SPR
Sequence of NICD R2071A (P46531 1754-2555 R2070A): as the sequence (P46531 1754-2555 limits assumed) above, with R317A counted along it
How it was run: as §1

[9] = IMR-1A after IMR-1 i.p. 100 mg/kg, mice plasma

With `C[C@H](NC(=O)Cc1cc(F)cc(F)c1)C(=O)N[C@H](C(=O)OC(C)(C)C)c1ccccc1` [DAPT, reference compound] the “occupancy of Maml1 on the HES1 promoter” value [1] was “decreased the occupancy”, the “occupancy of Notch1 on the HES1 promoter” value [1] was “decreased the occupancy” and the colony formation [2] was “refractory”.
In the case of `COc1cc(/C=C2/SC(=S)NC2=O)ccc1OCC(=O)O` [IMR-1A], the “mode of binding to Notch1” value (Notch1 (NICD)) is reported as “non-covalent, reversible binding”, the Kd (Notch1 (NICD)) is reported as 2.9 ± 0.6 µM and the “increase in potency with respect to IMR-1” value ([3]; in vitro NTC assay IC50) is reported as 50 fold. It also gave an IC50 [3] of 0.5 µM, a T1/2 [4, 9] of 6.16 h and a Tmax [4, 9] of 30 min. For the same molecule, the “Vss relative to normal volume of total body water (0.7 L/kg)” value ([4]; IMR-1A after IMR-1 i.v. 2 mg/kg) was ~ 4 fold, the T1/2 ([4]; IMR-1A after IMR-1 i.v. 2 mg/kg, mice plasma) was 2.22 h and the CL ([4]; IMR-1A after IMR-1 i.v. 2 mg/kg, mice plasma, 2 mg/kg) was 7 mL/min/kg. For the same molecule, the “time up to which plasma concentrations were quantifiable” value ([4]; after IMR-1 i.p. 100 mg/kg) was “up to 24 h” and the signal in plasma [4] was “present”.
In the case of IMR-1, the adverse effects [5] is reported as “no observable adverse effects”, the tumor establishment ([5]; nude mouse, OE19 cells, 4 weeks) is reported as “readily blocks tumor establishment” and the body weight ([5]; throughout the treatment course) is reported as “remained constant”. The “levels of NICD in cells” value [6] was “does not change”, the “occupancy of Maml1 on the HES1 promoter” value [1] was “decreased the occupancy” and the “occupancy of Notch1 on the HES1 promoter” value [1] was “did not affect the occupancy”. The “mode of binding to Notch1” value (Notch1 (NICD)) was “non-covalent, reversible binding”, the Kd (Notch1 (NICD)) was 11 ± 3 µM and the “effect of mutation on affinity” value (NICD R2096A) was “No effect”. The “embryos with disruption of somite formation” value (D. rerio (zebrafish)) was 69.7%, the Kd (NICD R2061A; NICD R2061A) was 35.6 µM and the “decrease in affinity relative to wild type NICD” value (NICD R2061A; R2061 replaced with alanine) was “approximately 5 fold”. The IC50 [3] was 26 µM, the colony formation [2] was “equally resistant” and the “Notch target gene transcription” value ([7]; Hes-1, Hey-L, OE33 and 786-0) was “dose-dependent decrease”. The “transcription of the housekeeping gene HPRT” value ([7]; treated cells) was “unaltered”, the “expression level of Notch target genes (Hes1, HeyL, Notch3) in excised tumors” value ([8]; after 24 days of treatment, both PDX models) was “dramatically reduced” and the “weight loss or visible signs of adverse effects” value ([8]; daily i.p. 15 mg/kg) was “without any significant weight loss or other visible signs of adverse effects”. The PDX tumor growth ([8]; daily i.p., IMR-1 15 mg/kg or DAPT 20 mg/kg, 24 days, vs DMSO) was “significantly abrogated growth”, the “general toxicity upon in vivo treatment” value ([8]; in vivo treatment, summary statement) was “no general toxicity was observed” and the signal in plasma [4] was “no signal was detected”. For the same molecule, the clinical signs ([4]; single i.v. 2 mg/kg and i.p. 100 mg/kg, through last sample withdrawal) was “did not induce any clinical signs”, the “effect of mutation on affinity” value (NICD R2105A) was “No effect” and the Kd (NICD R2071A; NICD R2071A) was 38.7 µM. The “decrease in affinity relative to wild type NICD” value (NICD R2071A; R2071 replaced with alanine) was “approximately 5 fold”.
